What was measured:
Neutrophil elastase = target: T1, Neutrophil elastase (Homo sapiens, UniProt P08246); test: Binding constant derived from inhibition of elastase catalyzed hydrolysis of synthetic substrate
T1 sequence (P08246 whole entry): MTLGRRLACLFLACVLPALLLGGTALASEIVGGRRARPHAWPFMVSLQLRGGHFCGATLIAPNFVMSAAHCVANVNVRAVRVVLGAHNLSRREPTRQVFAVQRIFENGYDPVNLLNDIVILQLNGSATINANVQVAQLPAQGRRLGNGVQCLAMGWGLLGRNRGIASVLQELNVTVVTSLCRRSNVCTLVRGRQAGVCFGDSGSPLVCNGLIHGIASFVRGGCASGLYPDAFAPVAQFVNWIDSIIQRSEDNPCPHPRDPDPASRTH

Cricetinae gen. sp. [1] = test: (§1) Inhibition of HNE-induced lung hemorrhage in hamsters after oral administration of 30 mg/kg followed by intratracheal instillation of HNE (10 U/lung); format: functional
Outline: (§2)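 Hamsters (n = 6-10) were dosed orally 1 h before intratracheal instillation of HNE (10 U/lung). The read-out was inhibition of the HNE-induced lung hemorrhage.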

Cricetinae gen. sp. [2] = test: Inhibition of HNE-induced lung hemorrhage in hamsters after oral administration followed by intratracheal instillation of HNE (10 U/lung); format: functional; outline: as §2
[3] = Maximum concentration of […] drug in plasma recorded in the period of 0-24 hr after administering orally a dose of 3 mg/kg; format: ADME, organism-based; set-up: dose 3 mg/kg, route oral; conditions: rat, po
Outline: (§3)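 Unchanged drug measured in plasma over 0–24 h after dosing. Cmax recorded over 0–24 h, with Tmax as the time of Cmax. Half-life determined over 6–24 h after dosing. Mean ± SD, n = 4.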

[4] = Bioavailability was evaluated when a dose of 3 mg/kg was administered orally to a fasting rat; format: ADME, organism-based; conditions: in vivo, po
Outline: (§4)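 Oral dosing as a suspension in 0.5% CMC; intravenous dosing as a solution in 35% HP-β-CD. Unchanged drug measured in plasma over 0–24 h after dosing. AUC is the integrated area under the concentration versus time curve. Oral bioavailability is taken from the […]. Mean ± SD, n = 4 (n = 3 for some i.v. groups).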

[5] = Time of maximum concentration of the drug when administered orally a dose of 30 mg/kg; format: ADME, organism-based; set-up: dose 30 mg/kg, route oral; conditions: rat, in vivo, po; outline: as §3
[6] = Pharmacokinetic parameter AUC was evaluated intravenous administration of 3 mg/kg; format: ADME, organism-based; set-up: dose 3 mg/kg, route intravenous; conditions: rat, in vivo; outline: as §4
[7] = Time of maximum concentration of the drug when administered orally a dose of 10 mg/kg to a fasting rat; format: ADME, organism-based; set-up: dose 10 mg/kg, route oral; conditions: in vivo, po; outline: as §3
[8] = Pharmacokinetic parameter AUC was evaluated when a dose of 1 mg/kg is administered orally to a fasting rat; format: ADME, organism-based; set-up: dose 1 mg/kg, route oral; conditions: in vivo, po; outline: as §4
[9] = Bioavailability was evaluated when a dose of 3 mg/kg was administered orally; format: ADME, organism-based; conditions: rat, in vivo, po; outline: as §4
[10] = Time of maximum concentration of the drug when administered orally a dose of 3 mg/kg to a fasting rat; format: ADME, organism-based; set-up: dose 3 mg/kg, route oral; conditions: in vivo, po; outline: as §3
[11] = Maximum concentration of […] drug in plasma recorded in the period of 0-24 hr after administering orally a dose of 10 mg/kg to a fasting rat; format: ADME, organism-based; set-up: dose 10 mg/kg, route oral; conditions: po; outline: as §3
[12] = Half life after the administered orally a dose of 1 mg/kg to a fasting rat; format: ADME, organism-based; set-up: dose 1 mg/kg, route oral; conditions: in vivo, po; outline: as §3
[13] = Maximum concentration of […] drug in plasma recorded in the period of 0-24 hr after administering orally a dose of 30 mg/kg; format: ADME, organism-based; set-up: dose 30 mg/kg, route oral; conditions: rat, po; outline: as §3
[14] = Maximum concentration of […] drug in plasma recorded in the period of 0-24 hr after administering orally a dose of 3 mg/kg to a fasting rat; format: ADME, organism-based; set-up: dose 3 mg/kg, route oral; conditions: po; outline: as §3
[15] = Pharmacokinetic parameter AUC was evaluated when a dose of 3 mg/kg is administered orally; format: ADME, organism-based; set-up: dose 3 mg/kg, route oral; conditions: rat, in vivo, po
[16] = Time of maximum concentration of the drug when administered orally at dose of 3 mg/kg; format: ADME, organism-based; set-up: dose 3 mg/kg, route oral; conditions: rat, in vivo, po; outline: as §3
[17] = Pharmacokinetic parameter AUC was evaluated when a dose of 30 mg/kg is administered orally; format: ADME, organism-based; set-up: dose 30 mg/kg, route oral; conditions: rat, in vivo, po; outline: as §4
[18] = Time of maximum concentration of the drug when administered orally a dose of 1 mg/kg to a fasting rat; format: ADME, organism-based; set-up: dose 1 mg/kg, route oral; conditions: in vivo, po; outline: as §3
[19] = Half life after administering intravenously a dose of 3 mg/kg; conditions: rat, in vivo, iv
[20] = Half life after administering orally a dose of 3 mg/kg to a fasting rat; format: ADME, organism-based; set-up: dose 3 mg/kg, route oral; conditions: in vivo, po; outline: as §3
[21] = Maximum concentration of […] drug in plasma recorded in the period of 0-24 hr after administering orally a dose of 1 mg/kg to a fasting rat; format: ADME, organism-based; set-up: dose 1 mg/kg, route oral; conditions: po; outline: as §3
[22] = Half life after administering orally a dose of 3 mg/kg; format: ADME, organism-based; set-up: dose 3 mg/kg, route oral; conditions: rat, in vivo, po; outline: as §3
[23] = Pharmacokinetic parameter AUC was evaluated when a dose of 3 mg/kg is administered orally to a fasting rat; format: ADME, organism-based; set-up: dose 3 mg/kg, route oral; conditions: in vivo, po
[24] = Half life after administering orally a dose of 10 mg/kg to a fasting rat; format: ADME, organism-based; set-up: dose 10 mg/kg, route oral; conditions: in vivo, po; outline: as §3
[25] = Pharmacokinetic parameter AUC was evaluated when a dose of 10 mg/kg is administered orally to a fasting rat; format: ADME, organism-based; set-up: dose 10 mg/kg, route oral; conditions: in vivo, po; outline: as §4
[26] = Half life after administering orally a dose of 30 mg/kg; format: ADME, organism-based; set-up: dose 30 mg/kg, route oral; conditions: rat, in vivo, po; outline: as §3
Cricetinae gen. sp. [27] = test: as §1; format: functional, Cricetulus griseus; outline: as §2

`CC(C)[C@H](NC(=O)[C@@H]1Cc2ccccc2N1C(=O)[C@@H](NC(=O)c1cccnc1)C(C)C)C(=O)c1nnc(C(C)(C)C)o1` showed a Ki (Neutrophil elastase) of 5.1 nM and an inhibition in vivo at 30 mg/kg (Cricetinae gen. sp. [1]) of 36%.

`Cc1nnc(C(=O)[C@@H](NC(=O)Cn2c(-c3ccc(F)cc3)ncc(N)c2=O)C(C)C)o1` gave an inhibition in vivo at 30 mg/kg (Cricetinae gen. sp. [1]) of 47%.

`CC(C)[C@H](NC(=O)[C@@H]1CCCN1C(=O)[C@@H](NS(C)(=O)=O)C(C)C)C(=O)c1nnc(C(C)(C)C)o1` gave an inhibition in vivo at 30 mg/kg (Cricetinae gen. sp. [1]) of 17%.

Compound `CC(C)[C@H](NC(=O)Cn1c(-c2ccccc2)ncc(N)c1=O)C(=O)c1nnc(C2(C)CC2)o1` has an ED50 (Cricetinae gen. sp. [1]) of 11 mg/kg.

`CC(C)[C@H](NC(=O)CN1C(=O)N[C@H](C(C)C)C1=O)C(=O)c1nnc(C(C)(C)C)o1` showed an inhibition in vivo at 30 mg/kg (Cricetinae gen. sp. [1]) of 0%.

For `CC(C)C(NC(=O)Cn1c(-c2ccc(F)cc2)ncc(N)c1=O)C(=O)C(F)(F)F` (stereo not given), the ED50 (Cricetinae gen. sp. [2]) was 7.5 mg/kg.

Work on `CC(C)[C@H](NC(=O)CN1C(=O)CN=C(c2ccc(Cl)cc2)c2ccccc21)C(=O)c1nnc(C(C)(C)C)o1` yielded a Ki (Neutrophil elastase) of 57.8 nM and an inhibition in vivo at 30 mg/kg (Cricetinae gen. sp. [1]) of 22%.

`CC(C)[C@H](NC(=O)Cn1c(-c2ccc(F)cc2)ncc(N)c1=O)C(=O)c1nnc(C(C)(C)c2ccccc2)o1` gave an ED50 (Cricetinae gen. sp. [2]) of 10 mg/kg.

`CC(C)[C@H](NC(=O)Cn1c(-c2ccccc2)nccc1=O)C(=O)c1nnc(C2(C)CC2)o1` gave an ED50 (Cricetinae gen. sp. [2]) of 6.6 mg/kg.

For `CC(C)[C@H](NC(=O)Cn1c(-c2ccc(F)cc2)ncc(N)c1=O)C(=O)c1nnc(-c2cccnc2)o1`, the inhibition in vivo at 30 mg/kg (Cricetinae gen. sp. [1]) was 0%.

`CC(C)[C@H](NC(=O)C1Cc2ccccc2CN1C(=O)c1c[nH]cn1)C(=O)c1nnc(C(C)(C)C)o1` (stereo not given in full) showed a Ki (Neutrophil elastase) of 309 nM and an inhibition in vivo at 30 mg/kg (Cricetinae gen. sp. [1]) of 29%.

Work on `CC(C)[C@H](NC(=O)Cn1c(-c2ccc(F)cc2)nccc1=O)C(=O)c1nnc(C2(C)CC2)o1` yielded an ED50 (Cricetinae gen. sp. [2]) of 5.5 mg/kg.

`CC(C)C(NC(=O)Cn1c(-c2ccccc2)ncc(N)c1=O)C(=O)c1nnc(C(C)(C)C)o1` (stereo not given) gave a Cmax [3] of 174 ng/mL, a bioavailability [4] of 50.5% and a Tmax [5] of 0.44 h. It also gave an AUC [6] of 1930 ng·h/mL, a Tmax [7] of 0.31 h and an AUC [8] of 230 ng·h/mL. It also gave a bioavailability [9] of 39.4%, a Tmax [10] of 0.63 h and a Cmax [11] of 351 ng/mL. For the same compound, the half-life [12] was 5.1 h, the Cmax [13] was 527 ng/mL and the Cmax [14] was 257 ng/mL. The AUC [15] was 760 ng·h/mL, the Tmax [16] was 1.1 h and the AUC [17] was 3050 ng·h/mL. For the same compound, the Tmax [18] was 0.31 h, the ED50 (Cricetinae gen. sp. [2]) was 5.1 mg/kg and the half-life [19] was 3 h. For the same compound, the half-life [20] was 4.5 h, the Cmax [21] was 115 ng/mL and the half-life [22] was 5 h. For the same compound, the AUC [23] was 976 ng·h/mL, the half-life [24] was 7.4 h and the AUC [25] was 2130 ng·h/mL. It also gave a half-life [26] of 8.7 h.

With `CC(C)[C@H](NC(=O)[C@@H]1Cc2ccccc2CN1C(=O)[C@@H](NC(=O)c1cccnc1)C(C)C)C(=O)c1nnc(C(C)(C)C)o1` the Ki (Neutrophil elastase) was 1.66 nM and the ED50 (Cricetinae gen. sp. [2]) was 14.2 mg/kg.

`COc1ccc(-c2nnc(C(=O)[C@@H](NC(=O)Cn3c(-c4ccc(F)cc4)ncc(N)c3=O)C(C)C)o2)cc1` gave a Ki (Neutrophil elastase) of 21.2 nM and an inhibition in vivo at 30 mg/kg (Cricetinae gen. sp. [1]) of 13%.

Work on `CC(C)c1nnc(C(=O)[C@@H](NC(=O)Cn2c(-c3ccc(F)cc3)ncc(N)c2=O)C(C)C)o1` yielded an inhibition in vivo at 30 mg/kg (Cricetinae gen. sp. [27]) of 79%.
